Results collected from several papers.
Lines come from different studies, so protocols differ.
Target: 5'-AMP-activated protein kinase catalytic subunit alpha-2 (PRKAA2, Homo sapiens, UniProt P54646)

Cc1ccc(NC(=O)c2ccc(C)c(C(F)(F)F)c2)cc1C#Cc1nn(C2CCC(O)CC2)c2ncnc(N)c12 (stereo not shown)
remaining signal (cell-free assay; 10 µM): 90%

COc1cc(-c2cc(-c3ccc(N4CCNCC4)cc3)cnc2C)cc(OC)c1OC
inhibition (enzyme activity, inhibitor; 1 µM): 1%

C=CC(=O)Nc1cc(Nc2nccc(Nc3cc(Cl)c(F)cc3C(C)(C)O)n2)c(OC)cc1N1CC[C@@H](N(C)C)C1
inhibition (enzyme activity, inhibitor; 1 µM): 12%

CN1CC(Oc2cnc(C#N)cc2-c2ccn3nc(NC(=O)C4CC4)cc3c2)C1
inhibition (enzyme activity, inhibitor; 1 µM): 3%

CCCOc1ccc(OC)c(F)c1C(=O)c1ccc(C(=O)N[C@@H]2CNC[C@H]2NC(=O)c2ccc3[nH]ncc3c2)cc1
remaining activity (enzyme activity, inhibitor; 50 nM): 51%

CN([C@@H]1CCc2c(CC(=O)O)c3cc(S(C)(=O)=O)ccc3n2C1)S(=O)(=O)c1ccc(F)cc1
remaining binding (cell-free assay, competition with immobilised ligand; 1 µM): 100%

Cc1ccc(C(=O)NCc2ccsc2)cc1C#Cc1cn(C(C)C)c2ncnc(N)c12
activity vs control (enzyme activity, inhibitor; 1 µM): 80%

CCCCN(CCCC)C(=O)CN1C[C@H](c2cc(OC)c3c(c2)OCO3)[C@@H](C(=O)O)[C@@H]1CC(C)(C)CCC
remaining binding (cell-free assay, competition with immobilised ligand; 1 µM): 100%

c1ccc(CNc2nc(N3CCOc4ccccc43)nc3c2CCCC3)cc1
inhibition (target engagement in cells, inhibitor, chemoproteomics; 20 mM): -6.2%

CC(=O)N1CCC(c2ccc(C(=O)NC3=NCCN3)cc2C(F)(F)F)CC1
remaining binding (cell-free assay, competition with immobilised ligand; 1 µM): 100%

COc1cccc2c(NCc3ccccc3)nc(-n3c(N)nc4ccccc43)nc12
inhibition (target engagement in cells, inhibitor, chemoproteomics; 20 mM): 11.9%

CC1=C(C#N)C(c2ccc3c(c2)c(NC(=O)c2ccccc2C)nn3C)C(C#N)=C(C)N1
remaining binding (cell-free assay, competition with immobilised ligand; 1 µM): 99%

Cc1cc(NC(=O)c2cccc3cc(-c4cccc5[nH]nc(N)c45)ccc23)ccc1F
activity vs control (enzyme activity, inhibitor; 0.1 µM): 97%
